Experimental data taken from ChEMBL document CHEMBL1123243, “Studies on prodrugs. 5. Synthesis and antimicrobial activity of N-(oxoalkyl)norfloxacin derivatives” (J Med Chem, 1986).

Tests used:
Bacillus subtilis = experiment: Compound was tested for antimicrobial activity against Bacillus subtilis ATCC 6633; format: functional
Summary of the method: (§1)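 Agar dilution on Mueller-Hinton agar with serial 2-fold dilutions; plate concentrations 0.006 to 100 µg/mL. Inoculum about 10^6 cfu/mL. Plates incubated at 37 °C for 18 h. MIC is the lowest concentration preventing visible growth.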

Escherichia coli [1] = experiment: Compound was tested for antimicrobial activity in mice infected with Escherichia coli KC-14 after peroral administration; format: functional; details: po
Summary of the method: (§2)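 Male ddy mice (20 ± 2 g), groups of 10, were infected ip with 0.5 mL of bacteria at 10 or 100 times the 50% lethal dose. Compound was suspended in 0.5% sodium carboxymethyl cellulose and given orally 1 h postinfection. Survival was scored after 1 week.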

Escherichia coli [2] = experiment: Compound was tested for antimicrobial activity against Escherichia coli KC-14; format: functional; summary of the method: as §1
Klebsiella pneumoniae = experiment: Compound was tested for antimicrobial activity against Klebsiella pneumonia IFO3512; format: functional; summary of the method: as §1
Proteus vulgaris = experiment: Compound was tested for antimicrobial activity against Proteus vulgaris OX-19; format: functional; summary of the method: as §1
Pseudomonas aeruginosa = experiment: Compound was tested for antimicrobial activity against Pseudomonas aeruginosa PAO1; format: functional; summary of the method: as §1
Serratia marcescens = experiment: Compound was tested for antimicrobial activity against Serratia marcescens 16; format: functional; summary of the method: as §1
Staphylococcus aureus = experiment: Compound was tested for antimicrobial activity against Staphylococcus aureus FDA207PJC-1; format: functional; set-up: unit: µg/mL; summary of the method: as §1
Mus musculus [3] = experiment: Compound was tested for antimicrobial activity in mice infected with Pseudomonas aeruginosa E2,po; format: functional
Summary of the method: (§3)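 Male ddy mice (20 ± 2 g, groups of 10) received an intraperitoneal inoculum of 0.5 mL bacterial dilution at 10 or 100 times the 50% lethal dose. Compound was suspended in 0.5% sodium carboxymethyl cellulose and given orally 1 h postinfection.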

Mus musculus [4] = experiment: Compound was tested for antimicrobial activity in mice infected with Staphylococcus aureus smith. po; format: functional; summary of the method: as §3
[5] = Lethal dose was measured in rat after iv administration; format: toxicity, organism-based; details: in vivo
Summary of the method: (§4)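 Each compound was suspended in 0.5% cmc and given by the stated route. Deaths were counted within 1 week, and LD50 was calculated by the method of Weil.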

Mus musculus [6] = experiment: Serum concentration in mice, after oral administration at a dose of 100 mg/kg p.o. at 0.5 h; format: functional, organism-based; set-up: dose 100 mg/kg
Summary of the method: (§5)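 Mice were given compound orally as a suspension in 0.5% sodium carboxymethyl cellulose at 100 mg/kg (NFLX-equivalent dose). Animals were killed by bleeding at 0.5, 1.0, 2.0 and 4.0 h. Serum norfloxacin and parent compound were measured by HPLC.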

Mus musculus [7] = experiment: Serum concentration in mice, after oral administration at a dose of 100 mg/kg p.o. at 1 hr; format: functional, organism-based; set-up: dose 100 mg/kg; summary of the method: as §5
Mus musculus [8] = experiment: (§6) Serum concentration in mice, after oral administration at a dose of 100 mg/kg p.o. at 2 hr; format: functional, organism-based; set-up: dose 100 mg/kg
Summary of the method: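 Compound was suspended in 0.5% sodium carboxymethyl cellulose and given orally to mice at 100 mg/kg, as a dose equivalent to 100 mg/kg NFLX. Mice were killed by bleeding at 0.5, 1.0, 2.0 and 4.0 h. Serum NFLX and parent compound were each measured by HPLC.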

Mus musculus [9] = experiment: Serum concentration in mice, after oral administration at a dose of 100 mg/kg p.o. at 5 hr; format: functional, organism-based; set-up: dose 100 mg/kg
Mus musculus [10] = experiment: Compound was tested for antimicrobial activity in mice infected with Escherichia coli KC-14, po; format: functional; summary of the method: as §2
Mus musculus [11] = experiment: Serum concentration in mice, after oral administration at a dose of 50 mg/kg p.o. at 2 hr; format: functional, organism-based; set-up: dose 50 mg/kg
Mus musculus [12] = experiment: Serum Levels in mice, after oral administration at a dose of 100 mg/kg p.o. at 0.5 h; format: functional, organism-based; set-up: dose 100 mg/kg; summary of the method: as §5
Mus musculus [13] = experiment: Serum Levels in mice, after oral administration at a dose of 100 mg/kg p.o. at 1 hr; format: functional, organism-based; set-up: dose 100 mg/kg; summary of the method: as §5
Mus musculus [14] = experiment: Serum Levels in mice, after oral administration at a dose of 100 mg/kg p.o. at 2 hr; format: functional, organism-based; set-up: dose 100 mg/kg; summary of the method: as §5
Mus musculus [15] = experiment: Serum Levels in mice, after oral administration at a dose of 100 mg/kg p.o. at 5 hr; format: functional, organism-based; set-up: dose 100 mg/kg
Mus musculus [16] = experiment: as §6; format: functional, organism-based; set-up: dose 100 mg/kg; summary of the method: as §5; remark: listed apart in the source
Mus musculus [17] = experiment: Compound was tested for antimicrobial activity in mice infected with Staphylococcus aureus smith, po; format: functional; summary of the method: as §2
[18] = Lethal dose was measured in rat after oral administration; format: toxicity, organism-based; details: in vivo; summary of the method: as §4
[19] = Compound was evaluated for area under curve doses in […] at 100 mg/kg po; format: functional, organism-based; set-up: dose 100 mg/kg

| Structure (SMILES) | Activity (Bacillus subtilis) | ED50 (Escherichia coli [1]) [mg/kg] | Activity (Escherichia coli [2]) | Activity (Klebsiella pneumoniae) | Activity (Proteus vulgaris) | Activity (Pseudomonas aeruginosa) | Activity (Serratia marcescens) | Activity (Staphylococcus aureus) | Serum concentration (Mus musculus [6]) [µg/mL] | Serum concentration (Mus musculus [7]) [µg/mL] | Serum concentration (Mus musculus [8]) [µg/mL] | Serum concentration (Mus musculus [9]) [µg/mL] | other results |
| --- | --- | --- | --- | --- | --- | --- | --- | --- | --- | --- | --- | --- | --- |
| CCn1cc(C(=O)O)c(=O)c2cc(F)c(N3CCN(C(C)(C)C(C)=O)CC3)cc21 | 0.39 | 6.06 | 3.13 | 0.39 | 1.56 | 6.25 | 6.25 | 0.78 | – | – | – | – | – |
| CCn1cc(C(=O)O)c(=O)c2cc(F)c(N3CCNCC3)cc21 [NORFLOXACIN] | 0.39 | 4.38 | 0.39 | 0.2 | 0.2 | 0.78 | 0.78 | 0.39 | – | – | – | – | ED50 (Mus musculus [3]): 59 mg/kg; ED50 (Mus musculus [4]): 36.4 mg/kg; LD50 [5]: 314 mg/kg |
| CCn1cc(C(=O)O)c(=O)c2cc(F)c(N3CCN(CC(=O)c4ccccc4)CC3)cc21 | 0.78 | > 7.5 | 0.78 | 0.78 | 0.39 | 1.56 | 1.56 | 0.78 | – | – | – | – | – |
| CCn1cc(C(=O)O)c(=O)c2cc(F)c(N3CCN(C(C)C(C)=O)CC3)cc21 (stereo not given) | 0.78 | 3.53 | 3.13 | 0.78 | 1.56 | 12.5 | 12.5 | 0.78 | – | – | – | – | – |
| CCn1cc(C(=O)O)c(=O)c2cc(F)c(N3CCN(CC(=O)C(C)(C)C)CC3)cc21 | 0.78 | 7.13 | 12.5 | 0.78 | 3.13 | 50 | <100 | 0.78 | 19.6 | 15.4 | 9.4 | 6.73 | – |
| CCn1cc(C(=O)O)c(=O)c2cc(F)c(N3CCN(CC(C)O)CC3)cc21 (stereo not given) | 0.78 | 3.9 | 0.78 | 0.2 | 0.78 | 6.25 | 3.12 | 0.39 | 19.5 | 20.2 | – | 2.82 | ED50 (Mus musculus [10]): 3.5 mg/kg; Serum concentration (Mus musculus [11]): 4.48 µg/mL; Serum level (Mus musculus [12]): 13.6 µg/mL; Serum level (Mus musculus [13]): 27.1; Serum level (Mus musculus [14]): 11.8 µg/mL; Serum level (Mus musculus [15]): 2.21; Serum concentration (Mus musculus [16]): 6.93 µg/mL |
| CCn1cc(C(=O)O)c(=O)c2cc(F)c(N3CCN(CC(C)=O)CC3)cc21 | 0.39 | 0.95 | 1.56 | 0.2 | 0.78 | 6.25 | 6.25 | 0.39 | 23.6 | 7.29 | 2.69 | 0.46 | ED50 (Mus musculus [3]): 18.5 mg/kg; ED50 (Mus musculus [17]): 12.6 mg/kg; Serum concentration (Mus musculus [11]): 8.88 µg/mL; LD50 [5]: 684 mg/kg; LD50 [18]: > 4000 mg/kg |
| CCn1cc(C(=O)O)c(=O)c2cc(F)c(N3CCN(CCC(C)=O)CC3)cc21 | 0.39 | 2.34 | 0.78 | 0.2 | 0.2 | 0.78 | 0.78 | 0.78 | 7.06 | 3.55 | 2.22 | 1.18 | AUC [19]: 12.9 |
